Assay [1] concerns HT-29. In words: Downregulation of CDK6 expression in human HT-29 cells at 10 uM after 48 hrs by immunoblotting method. Format: functional, cell-based. In a few lines:
(§1)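 HT-29 exposed to 10 μM for 48 h; whole-cell lysates immunoblotted for the indicated proteins (total and cleaved PARP for the apoptosis line).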
In general terms: In western blotting, separated proteins are transferred to a membrane and probed.

In assay [2] the test system is HT-29. The experiment in a line: Induction of apoptosis in human HT-29 cells assessed as increase in caspase 9 activity at 30 uM after 2 hrs by luminescent assay relative to control. Format: functional. The procedure, abridged: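 HT-29 cells exposed to compound 2 h; effector/initiator caspase enzymatic activity measured by luminescent assays, normalized to control treatment; means ± SEM, n = 4.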

Assay [3] concerns T84. In words: Antiproliferative activity against human T84 cells assessed as cellular DNA content after 96 hrs by CyQUANT NF fluorescence assay. The format is functional, cell-based. Conditions: T84, 96 h. The procedure, abridged: (§2)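 Cells seeded at 750 (HT-29), 250 (PC-3) or 900 (T84, MCF7) cells/well, treated next day with concentration series for 72 h (HT-29, PC-3) or 96 h (T84, MCF7). Relative cell number from cellular DNA content by fluorescent DNA-binding dye. Variable-slope fit; efficiency = maximal inhibition (100% − Bottom) vs untreated; IC50 relative to the compound's own maximal efficiency.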

For assay [4], the system named is HT-29. The experiment in a line: Increase in extracellular acidification rate in human HT-29 cells at 2 uM measured for 20 to 150 mins by time-resolved fluorescence assay relative to control. Format: functional. In a few lines: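 HT-29 cells seeded 80 000/well, incubated overnight at 37 °C without CO2. Washed and loaded with pH-sensitive time-resolved fluorescence probe in low-buffering medium (1 mM PBS pH 7.4, 20 mM glucose, salts), 10 min at 37 °C, then compound added, wells unsealed. Read 200 min at 37 °C; lifetime converted to pH, rate taken 20–150 min as H+ change/min; n = 8.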

In assay [5] the test system is HT-29. The experiment in a line: Induction of apoptosis in human HT-29 cells at 30 uM after 24 hrs by annexin V-FLUOS/propidium iodide staining-based flow cytometry in presence of cyclosporine A. The format is functional, cell-based. The procedure, abridged:
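For 24 h, HT-29 cells were exposed to 30 μM compound with or without cyclosporin A (2 μM). Apoptosis and necrosis were scored by annexin V-FLUOS/propidium iodide flow cytometry. Means ± SEM, n = 3.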
On the technique in general: A flow cytometer gives signals particle by particle.

Assay [6] has as its system HT-29. In words: Antiproliferative activity against human HT-29 cells assessed as cellular DNA content at 20 uM after 48 hrs by CyQUANT NF fluorescence assay in presence of alpha-tocopherol. Format: functional, cell-based. In a few lines: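 HT-29 given concentration series of test compound with or without antioxidant (NAC 1 mM, GSH 2.5 mM, D3T 25 μM, α-tocopherol 50 μM, ascorbic acid 500 μM) for 48 h. Relative cell number from DNA-binding fluorescent dye; means ± SD, n = 4.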

Assay [7] has as its system HT-29. The experiment in a line: Induction of apoptosis in human HT-29 cells at 30 uM after 24 hrs by annexin V-FLUOS/propidium iodide staining-based flow cytometry in presence of ascorbic acid. The format is functional, cell-based. The procedure, abridged: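 HT-29 cells co-incubated 24 h with 30 μM compound and antioxidant: glutathione 2.5 mM, α-tocopherol 50 μM, or ascorbic acid 500 μM. Phosphatidylserine externalization measured by annexin V-FLUOS/propidium iodide staining and flow cytometry. Means ± SEM, n = 3.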

Assay [8] has as its system T84. In words: Antiproliferative activity against human T84 cells assessed as cellular DNA content after 96 hrs by CyQUANT NF fluorescence assay relative to control. Format: functional. In a few lines:
as §2

Assay [9] relates to HT-29. The experiment in a line: Antiproliferative activity against human HT-29 cells assessed as cellular DNA content after 72 hrs by CyQUANT NF fluorescence assay. Format: functional, cell-based. Conditions: HT-29, 72 h. The procedure, abridged:
as §2

For assay [10], the system named is HT-29. The experiment in a line: Antiproliferative activity against human HT-29 cells assessed as cellular DNA content after 72 hrs by CyQUANT NF fluorescence assay in presence of cisplatin. Format: functional, cell-based. In a few lines: (§3)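 HT-29 exposed 72 h to concentration series of mixtures at ratios 7:0 through 0:7 with the partner drug. Relative cell number from DNA-content fluorescence. IC70 = concentration giving 70% inhibition of total cells (means ± SD, n = 4); isobolograms by Loewe additivity, CI(M) = IC70(Mx)/IC70(x) + IC70(My)/IC70(y).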

The test system of assay [11] is HT-29. In words: Increase in extracellular acidification rate in human HT-29 cells at 2 uM measured for 20 to 150 mins by time-resolved fluorescence assay. Format: functional. The procedure, abridged: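 HT-29 seeded 80 000 cells/well, held overnight at 37 °C without CO2. Low-buffering medium (1 mM PBS pH 7.4, 20 mM glucose, salts) with pH-sensitive lifetime probe, unsealed wells. Time-resolved fluorescence at 37 °C for 200 min, lifetime converted to pH. Acidification rate (H+ change/min) taken over 20–150 min; means ± SEM, n = 8.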

Assay [12] deals with HT-29. The experiment in a line: Antiproliferative activity against human HT-29 cells assessed as cellular DNA content at 20 uM after 48 hrs by CyQUANT NF fluorescence assay in presence of PPAR siRNA. Format: functional, cell-based. In a few lines:
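HT-29 reverse-transfected with equimolar siRNA pool against PPARα, β/δ, γ (10 nM each) or 30 nM nonspecific siRNA, seeded 850 cells/well. After 48 h, 20 μM compound added for a further 48 h. Relative cell number from DNA content; means ± SD, n = 8.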

In assay [13] the test system is HT-29. In words: Antiproliferative activity against human HT-29 cells assessed as cellular DNA content after 72 hrs by CyQUANT NF fluorescence assay in presence of irinotecan. Format: functional, cell-based. In a few lines:
as §3

Assay [14] has as its system HT-29. The experiment in a line: Downregulation of CDK4 expression in human HT-29 cells at 10 uM after 48 hrs by immunoblotting method. Format: functional, cell-based. The procedure, abridged: as §1
Assay [15] has as its system HT-29. The experiment in a line: Induction of apoptosis in human HT-29 cells assessed as DNA fragmentation by measuring cytoplasmic BrdU-labeled DNA at 30 uM by ELISA. The format is functional, cell-based. The procedure, abridged: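 Cytosolic DNA by ELISA after 4 h treatment. BrdU method: cells (13 000/well) prelabelled with 10 μM BrdU for 2 days at 37 °C, unincorporated BrdU removed before treatment. Oligonucleosome method: 20 000 cells/well, 1 day at 37 °C. Cell-free background subtracted, normalized to vehicle; means ± SEM, n = 4.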
A general note: ELISA stands for enzyme-linked immunosorbent assay.

In assay [16] the test system is HT-29. The experiment in a line: Induction of apoptosis in human HT-29 cells assessed as mitochondrial membrane depolarization after 5 mins by JC-1 dye-based fluorescence assay. Format: functional, cell-based. The note with it: HT-29, 5 min. The procedure, abridged: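 HT-29 (40 000 cells/well) treated with concentration series for 5 min at 37 °C, then JC-1 added for a further 10 min and washed. Red (560/590 nm) to green (485/520 nm) fluorescence ratio taken as ΔΨm; variable-slope fit for IC50; means ± SD, n = 4.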

The subject of assay [17] is HT-29. The experiment in a line: Downregulation of CDK2 expression in human HT-29 cells at 10 uM after 48 hrs by immunoblotting method. Format: functional, cell-based. The procedure, abridged:
as §1

The subject of assay [18] is HT-29. The experiment in a line: Induction of ROS generation in human HT-29 cells at 30 uM by CM-H2DCFDA staining-based fluorescence assay in presence of alpha-tocopherol. Format: functional, cell-based. In a few lines: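 HT-29 (15 000 cells/well) loaded with 50 μM CM-H2DCFDA in PBS for 30 min at 37 °C, washed, then 60 min in phenol red-free DMEM/F-12. 30 μM compound added alone or with NAC 1 mM, GSH 2.5 mM, D3T 25 μM, α-tocopherol 50 μM or ascorbic acid 500 μM. Fluorescence 485/530 nm read kinetically at 37 °C for 22 h; area under curve; means ± SEM, n = 7.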

Structures are written as SMILES. pIC50: −log10 of the molar value. Calls of active or inactive are those of the source. The rule behind the calls is not given here.

The values below come from ChEMBL document CHEMBL3779787, “Amorfrutin C Induces Apoptosis and Inhibits Proliferation in Colon Cancer Cells through Targeting Mitochondria” (J Nat Prod, 2016).

`COc1c(CC=C(C)C)c(O)c(C(=O)O)c(CCc2ccccc2)c1CC=C(C)C`: the result in assay [1], in assay [5], in assay [6], in [7], in assay [10] and in [12] was Active. Moreover, the outcome in [13], in assay [14], in [15] and in assay [17] was Active. In addition, the “fold change (FC)” value in [2] and in assay [4] was 3 each time. Moreover, the results for the pIC50 in assay [3], in assay [9] and in assay [16] were 4.96, 5.09 and 6.22, respectively. The Efficacy in [8] is 99%. This compound displayed an Activity in [11] of 1.5 ×10⁻⁹ /min. Besides, the result in assay [18] was inactive.

By pIC50 is commonly meant the negative decadic logarithm of the IC50, by convention in mol/L.
